GAA850 FXN act: FXN promoter activators, primary screen, cell-based, luciferase luminescence, HEK293 lucGAA850; 360,000 tested, 0.56% active; HEK293 lucGAA850 FXN promoter luciferase reporter, 24 h; percent of 10 µM SAHA response; AID 540364, 2011; activation, % at 6 µM;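 active = activation above the average of all compounds screened plus 3 SD, cutoff fixed separately per campaign, cut at about 7.5% in these data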
proCasp3 act: activators of human procaspase-3 D3A mutant, primary screen, biochemical, absorbance, PC-3 D3A mutant, single concentration. activation, % at 8.5 µM. recombinant procaspase-3 D3A, Ac-DEVD-pNA absorbance 405 nm. Caspase-3 (Homo sapiens), P42574. AID 463141, 2010. 330,000 tested, 0.11% active;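 active = activation above the mean of all tested compounds plus 3 SD, cut at about 21% in these data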
Target sequence (P42574 whole entry D9A/D28A/D175A): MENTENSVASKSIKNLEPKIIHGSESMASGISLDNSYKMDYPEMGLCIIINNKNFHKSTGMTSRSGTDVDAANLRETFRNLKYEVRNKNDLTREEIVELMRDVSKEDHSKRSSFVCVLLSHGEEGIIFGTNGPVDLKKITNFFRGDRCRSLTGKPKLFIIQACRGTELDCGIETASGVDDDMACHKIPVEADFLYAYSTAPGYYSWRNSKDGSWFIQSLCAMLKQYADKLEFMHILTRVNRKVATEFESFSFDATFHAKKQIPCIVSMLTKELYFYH
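System: Procaspase-3 D3A mutant. Medium: Zinc-free 300 mM NaCl, 50 mM HEPES, 0.01% Triton X-100. Schedule: 1 h preincubation plus 2 h reaction at 25 °C. Measured by: 405 nm absorbance of p-nitroaniline, reads at 0 and 120 min. Read-out: percent activation relative to control range.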
p-CIP stab down: p/CIP-EGFP fusion destabilizers, primary screen, fluorescence, F442A cells; 290,000 tested, 0.01% active; 16 h; Q05BA5; decrease of EGFP signal, % at 10 µM;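 active = EGFP signal decrease of at least 30% at 10 µM or well 3 SD below plate mean, unless failing retest; inactive = the rest, including hits failing retest or dose response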
proCasp7 act: procaspase-7 activators, primary screen, counter-screen for procaspase-3 activator project, biochemical, absorbance, HTS, human; Caspase-7 (Homo sapiens), P55210; recombinant procaspase-7, Ac-DEVD-pNA absorbance 405 nm; D23A/D198A/D206A triple mutant, cannot self-cleave; scale: DMSO 0, 5 µM enzyme 100; activation, % at 8.5 µM; 330,000 tested, 0.093% active;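 active = percent activation above the screen-wide mean plus 3 SD, cut at about 25% in these data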
Target sequence (P55210 whole entry D23A/D198A/D206A): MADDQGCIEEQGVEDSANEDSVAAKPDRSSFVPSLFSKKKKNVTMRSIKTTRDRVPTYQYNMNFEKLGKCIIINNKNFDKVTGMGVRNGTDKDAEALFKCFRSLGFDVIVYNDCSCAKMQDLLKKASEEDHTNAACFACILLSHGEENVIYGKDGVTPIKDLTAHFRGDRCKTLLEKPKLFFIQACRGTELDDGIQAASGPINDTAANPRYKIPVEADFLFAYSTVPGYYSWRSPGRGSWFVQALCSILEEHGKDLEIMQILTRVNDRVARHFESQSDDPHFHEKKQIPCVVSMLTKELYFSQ
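signal = Epi-absorbance of released pNA at 405 nm, two timepoints | assay system = Uncleavable procaspase-7 mutant enzyme | reagent = Ac-DEVD-pNA substrate, 400 µM as added | times = 1 h enzyme–compound preincubation and 2 h substrate reaction, both 25 °C | benchmarks = low DMSO alone, high DMSO plus 5 µM PC-7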
Rce1 inhib: yeast Rce1p protease inhibitors, primary screen, biochemical, fluorescence, cell-free homogeneous. AID 2563, 2010. yeast membranes, quenched prenylated peptide cleavage fluorescence. calls only. 290,000 tested, 0.27% active;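 active = fall in fluorescence gain of 50% or more versus controls, with final raw signal at or below 3038400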
Hep lipid drop: inhibitors of hepatocyte lipid droplet formation, primary screen, imaging, high-throughput imaging, BODIPY stain. 240,000 tested, 0.4% active. AML12 mouse hepatocytes, oleate lipid droplets. inhibition, % at 6.5 µM;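 active = lipid droplet intensity inhibited by at least 50%, with more than 500 cells counted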
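Assay system: AML12 mouse liver cells | Compound dosing: One dose, 6.5 µM compound | Read-out basis: Droplet intensity reduction, % inhibition | Measured by: Fluorescence imaging, 20x objective, two fields per well | Schedule: Overnight treatment with compound plus oleate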
Lipid drop inh: hepatocyte lipid droplet accumulation inhibitors, confirmation, imaging, AML12 mouse hepatocytes, single concentration, high-content | shares compounds with Hep lipid drop | BODIPY lipid droplet imaging; droplets induced with 100 µM oleic acid | inhibition, % at 5.2 µM | 870 tested, 65% active;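 active = inhibition of lipid droplet metric at least 50%, with more than 300 cells in each of four replicates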
AML12 tox img: AML12 hepatocyte cytotoxicity, counter-screen for hepatic lipid droplet formation project, imaging, DAPI nuclear morphology imaging | shares compounds with Hep lipid drop | AML12 mouse hepatocytes; active compounds read high; cells fed 100 µM oleate overnight | z-score at 5 µM | 870 tested, 3% active | AID 463200, 2010; in the data active = z-score above about 6.3;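 also: compound exposure lasted overnight at 37 °C before fixation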
AML12 tox conf: AML12 hepatocyte cytotoxicity, confirmation, cytotoxicity control for hepatic lipid droplet formation project, cell-based, single concentration. cytotoxicity, % at 50 µM. shares compounds with Hep lipid drop. 530 tested, under 10 active. AML12 mouse hepatocyte viability, ATP luminescence; cells loaded with 100 µM oleic acid;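 active = cytotoxicity above 50% in each of four replicates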;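 also: compound exposure lasted overnight at 37 °C before the ATP read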
Each line names hits and unclear results; the compound was inactive in the other large screens (follow-up assays come after a bar, where shown). This is a sample that favours compounds with a hit; in the whole collection about 1.2% have one here.

C=CCN1C(=O)/C(=C\C=C2\N(C)c3ccccc3C2(C)C)SC1=S	Hep lipid drop 91 | Lipid drop inh 107 | AML12 tox img inactive | AML12 tox conf inactive
CCOc1ccc(CCNC(=O)C2CCN(S(=O)(=O)N3CCCCC3)CC2)cc1OCC	Hep lipid drop 108 | Lipid drop inh 105 | AML12 tox img inactive
N#C/C(=C\c1ccc(N2CCOCC2)o1)c1nc2ccccc2[nH]1	none (no result: Hep lipid drop)
Cc1ccc(Cl)cc1-c1cc(C(=O)NCc2cc(C(F)(F)F)cc(C(F)(F)F)c2)[nH]n1	none (no result: proCasp3 act, p-CIP stab down, proCasp7 act, Rce1 inhib, Hep lipid drop)
COC(C[C@H](O)C[C@@H](O)COCc1ccccc1)OC	none (no result: proCasp3 act, proCasp7 act)
Cc1cc(SC#N)cc(C)c1NC(=O)CCl	none
Cc1cc(N2CCOCC2)n2nc(C)c(-c3ccccc3)c2n1	none (no result: Rce1 inhib, Hep lipid drop)
CCC(=O)N1CCC1(C)C(=O)Nc1nccs1 (centres undefined)	none (no result: proCasp3 act, p-CIP stab down, proCasp7 act, Rce1 inhib, Hep lipid drop)
CC1=C(c2ccc(C)cc2)S(=O)(=O)N(CC(=O)O)C1=O	none
Cc1[nH]n(-c2ccccc2)c(=O)c1N=Nc1ccc(Cl)cc1	Hep lipid drop 53.7 | Lipid drop inh inactive | AML12 tox img inactive
COc1cc(C(=O)OCC(=O)NC(=O)NC2CCCCC2)cc(Cl)c1OC	none (no result: p-CIP stab down, Hep lipid drop)
CCOc1ccc(-c2nonc2NC(=O)c2ccco2)cc1	Hep lipid drop 73.9 | Lipid drop inh 92.7 | AML12 tox img inactive | AML12 tox conf inactive
COc1ccc(C)cc1NC(=O)C1CCN(C(=O)c2ccc(C(C)(C)C)cc2)CC1	none
CC(C)n1c(O)c(N=NC(=O)C2COc3ccccc3O2)c2ccccc21 (centres undefined)	Hep lipid drop 52 (no result: Rce1 inhib) | Lipid drop inh inactive | AML12 tox img inactive
COc1ccc(CCNC(=O)[C@H](C)N2C(=O)N3CCc4c([nH]c5ccccc45)[C@@]3(C)C2=O)cc1OC	Hep lipid drop 87 (no result: Rce1 inhib) | Lipid drop inh 102 | AML12 tox img inactive | AML12 tox conf inactive
COC(=O)CCCCC1SCC2NC(=O)NC21 (centres undefined)	none
C/C=C\C=C/C(=O)Nc1cccc(C2=NOC3(C2)C[C@@H](C(N)=O)N(C(=O)/C=C/C=C\C)C3)c1 (some centres undefined)	none
CCCOC(=O)c1ccc(NC(=O)c2ccc(Br)o2)cc1	Hep lipid drop 74 | Lipid drop inh 82 | AML12 tox img inactive | AML12 tox conf inactive
CCOc1ccc(NS(=O)(=O)c2ccc(C(=O)NCC(c3ccco3)N3CCCCC3)cc2)cc1 (centres undefined)	none (no result: proCasp3 act, p-CIP stab down, proCasp7 act, Rce1 inhib, Hep lipid drop)
Cn1cnc(S(=O)(=O)N2CCCCC2c2cc(C(=O)Nc3cccc4c3CCCC4)no2)c1 (centres undefined)	none (no result: proCasp3 act, p-CIP stab down, proCasp7 act, Rce1 inhib, Hep lipid drop)
O=C(Nc1ccc(-c2csc(Nc3ccccc3)n2)cc1)c1cccc(C(F)(F)F)c1	none
CCOC(=O)c1cc(CC)sc1NC(=O)Cc1ccccc1	none
COc1cc(NC(=O)c2cccs2)c(OC)cc1NC(=O)CCC(=O)Nc1ccc2ncccc2c1	Hep lipid drop 68 (no result: proCasp3 act, proCasp7 act) | Lipid drop inh 95 | AML12 tox img inactive | AML12 tox conf inactive
COc1ccc(OC)c(CNC(=O)CCCc2cn(C)c3ccccc23)c1	Hep lipid drop 82 | Lipid drop inh 96 | AML12 tox img inactive
O=C(O)CCC1C(=O)NC(=O)CC1c1ccccc1 (centres undefined)	none (no result: proCasp3 act, p-CIP stab down, proCasp7 act, Rce1 inhib, Hep lipid drop)
COC(C[C@@H](O)C[C@@H](O)COCc1ccccc1)OC	Hep lipid drop 113 (no result: proCasp3 act, proCasp7 act) | Lipid drop inh inactive | AML12 tox img inactive
Cn1c(=O)c(C(=O)COC(=O)c2cc(C3CC3)nc3ccccc23)c(N)n(Cc2ccccc2)c1=O	Hep lipid drop 55 (no result: GAA850 FXN act, Rce1 inhib) | Lipid drop inh 82 | AML12 tox img inactive
COc1ccccc1/C=C/C(=O)Nc1ccc(S(=O)(=O)Nc2cc(C)on2)cc1	none
CCN(CC(=O)Nc1c(F)cccc1F)C(=O)CCCc1c[nH]c2ccccc12	Hep lipid drop 82 | Lipid drop inh 105 | AML12 tox img inactive | AML12 tox conf inactive
CC(=O)Nc1cccc(-c2ccnc3c2CC(C)(C(=O)NCc2ccc(F)c(F)c2)O3)c1 (centres undefined)	none (no result: proCasp3 act, p-CIP stab down, proCasp7 act, Rce1 inhib, Hep lipid drop)
COC(=O)c1cc(C)sc1NC(=O)C1CC(=O)NN1Cc1ccccc1 (centres undefined)	Hep lipid drop 86.3 | Lipid drop inh 109.5 | AML12 tox img inactive | AML12 tox conf inactive
COC(=O)c1ccc(C2=NOC(C)(c3sc(-c4ccc(Cl)cc4)nc3C)C2)cc1 (centres undefined)	Hep lipid drop 55.6 | Lipid drop inh 58.0 | AML12 tox img inactive | AML12 tox conf inactive
CCCCn1c(SCC(=O)Nc2cc(C(F)(F)F)cc(C(F)(F)F)c2)nnc1C(CC)N(C)C (centres undefined)	Hep lipid drop 78 | Lipid drop inh 107 | AML12 tox img inactive | AML12 tox conf inactive
CCCCOc1ccc(C(=O)Nc2cc(C)c(OCC(=O)N3CCOCC3)c(C)c2)cc1	Hep lipid drop 93 | Lipid drop inh 96 | AML12 tox img inactive | AML12 tox conf inactive
COc1cc(CCC(=O)OCC(=O)Nc2ccc(C)cc2Cl)cc(OC)c1OC	none
CC1CN(C(=O)CSc2nc(-c3ccc(F)cc3)cs2)CC(C)O1 (centres undefined)	none
CN(Cc1ccc2c(c1)OCO2)C(=O)c1cc(-c2ccccc2)c(N2CCOCC2)s1	none (no result: p-CIP stab down, Rce1 inhib, Hep lipid drop)
Cc1cc(C(=O)N[C@@H](c2ccccc2)[C@]2(C)C[C@H]2[C@@H](C)C(=O)Nc2ccc3ccccc3c2)no1	Hep lipid drop 96 | Lipid drop inh 101 | AML12 tox img inactive
CCN(CC)S(=O)(=O)c1cc(NC(=O)C(C)OC(=O)c2[nH]c(C)c(C(C)=O)c2C)ccc1C (centres undefined)	Hep lipid drop 128 | Lipid drop inh inactive | AML12 tox img inactive

From PubChem BioAssay
